From PubChem
A selection: hits, their analogues and other compounds. The true share with any hit is near 1.8%.
LMPTP inh – LMPTP phosphatase inhibitors, primary screen, biochemical, fluorescence intensity, uHTS. 0.22% of 360,000 active. AID 651560, 2012. recombinant LMPTP-A, OMFP fluorogenic substrate. inhibition, % at 20 µM;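 active = compounds that cut the enzyme signal by at least half of the control window in the single-dose screen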;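 also: plate controls were DMSO wells with enzyme plus substrate for no effect and substrate without enzyme for full effect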
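test system = LMPTP-A | amount = 0.625 nM LMPTP-A final | reagent = fluorogenic phosphatase substrate OMFP at 400 µM final | incubation = 50 min at room temperature | benchmarks = no-enzyme low control, uninhibited high control | medium = Bis-Tris pH 6.0, DTT, detergent | signal = fluorescence intensity of OMFP turnover product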
STEP inh – STEP phosphatase inhibitors, primary screen, biochemical, fluorescence intensity, uHTS | 0.25% of 360,000 active | inhibition, % at 20 µM | recombinant STEP, OMFP fluorogenic substrate;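 active = inhibition at 20 µM, scaled per plate between control wells, above about 37%, limit read from the data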;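 also: 0% = DMSO with enzyme and substrate and 100% = substrate only without enzyme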
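material = STEP tyrosine phosphatase | reagent = fluorogenic phosphatase substrate OMFP at 25 µM final | doses = single compound dose of 20 µM, 1% DMSO final | schedule = 20 min reaction, room temperature, in the dark | measured by = fluorescence, 480/540 nm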
Scp1 inh – Scp-1 phosphatase inhibitors, primary screen, biochemical, colorimetric, uHTS. Carboxy-terminal domain RNA polymerase II polypeptide A small phosphatase 1 (Homo …. Recombinant Scp1, phosphopeptide, malachite green phosphate absorbance. inhibition, % at 20 µM. 0.88% of 340,000 active. AID 493091, 2011;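 active = inhibition above about 50% at 20 µM, limit read from the data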;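 also: plate controls were DMSO wells with enzyme for no effect and wells lacking enzyme for full effect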
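Test system – truncated SCP-1 phosphatase (76-261aa) · Reagent – Phosphorylated 17-residue peptide substrate · Incubation – 45 min room-temperature reaction, 5 min colour, 30 min stabiliser · Detection – colorimetric phosphate reagent with accelerator and stabiliser, absorbance at 630 nm · Measure – % inhibition at 20 µM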
DNMT1 block – human DNMT1 methyltransferase inhibitors, primary screen, biochemical, molecular beacon, fluorescence, HinP1I cleavage, uHTS | inhibition (reported as % activation of signal), % at 10 µM | 0.83% of 360,000 active; in the data active = inhibition above about 50%
SUMO1 PPI mod – modulators of SUMO1 protein-protein interactions, primary screen, biochemical, uHTS; Small ubiquitin-related modifier 1 (Homo sapiens), P63165; inhibition, % at 20 µM; SUMO1 binding to a labelled peptide, TR-FRET, 1 h; 0.33% of 360,000 active; AID 602429, 2012; in the data active = inhibition above about 37%
Beacon interf DR – spectral interference with molecular beacon fluorescence, dose response, artefact control for DNMT1 inhibitor project, biochemical, fluorescent molecular beacon; shares compounds with DNMT1 block; spectral interference counter-screen; IC50, µM; 200 tested, under 10 active; AID 602382, 2012; call rule not given here
DNMT1 inh conf – DNMT1 methyltransferase inhibitor retest, confirmation, biochemical, molecular beacon, fluorescence, single concentration | shares compounds with DNMT1 block | DNMT1 molecular beacon HinP1I cleavage | inhibition, % at 10 µM | 8% of 2,300 active | AID 602385, 2012;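 active = average inhibition of at least 30% in the single-concentration confirmation test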
Beacon interf – counter-screen for DNMT1 inhibitors: spectral interference; DNMT1 molecular beacon spectral interference counterscreen, fluorescence 485/520; 1% of 2,300 active; shares compounds with DNMT1 block; activation (fluorescence interference), % at 10 µM;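 active = activation of at least 30% at 10 µM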;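 also: DNMT1 catalytic domain with a HinP1I cleavage step and a FAM/dabcyl DNA beacon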
The depositor's hits bear a star; x = no result shown; + = active, no number.

SMILES	LMPTP inh	STEP inh	Scp1 inh	DNMT1 block	SUMO1 PPI mod	DNMT1 inh conf	Beacon interf	others
Cc1ccc(CN2C(=O)CCC2C(=O)NCc2ccc3c(c2)OCO3)cc1 (configuration not stated)	1	-3	-5	91*	1	-1	4
CCOc1ccc(Br)cc1/C=N/O	0	4	-2	3	-5	x	x
O=C(O)CSc1cc(C(=O)c2ccccc2O)cn2c(=O)c3c(-c4ccccc4)csc3nc12	16	5	18	59*	17	21	-2
CCc1ccc(N(CC(=O)NC(C)(C)C)C(=O)CCC(=O)Nc2ccccn2)cc1	-1	1	-9	60*	-3	1	-1
O=C(c1ccc(=O)oc1)N1CCOCC1	-1	15	77*	103*	10	64*	-3	Beacon interf DR=>99
C[C@@H](NC(=O)c1ncn2c1c(=O)[nH]c1cccnc12)c1ccccc1	2	0	x	5	15	x	x
ClN=C1C=CC=CC1=NCl	68*	8	x	114*	57*	36*	-8	Beacon interf DR=>99
COc1ccc(NC(=O)C(c2ccc(C#N)cc2)n2c(=O)c(-c3ccco3)nc3ccccc32)cc1 (configuration not stated)	2	x	x	x	-8	x	x
COc1ccc(-c2c(C#Cc3ccc(N(C)C)cc3)c3ccccc3n2C)cc1	1	2	1	57*	-20	3	-2
COCCN(CCOC)Cc1cc(=O)oc2cc(C)c(Cl)cc12	-2	-3	x	3	1	x	x
COc1nc(-c2ccccc2)ncc1S(=O)(=O)c1ccccc1	0	0	0	3	1	x	x
Cc1ccc(-n2cc3c(-c4cccc(Br)c4)nnc(C)c3n2)cc1	7	-17	13	64*	1	16	0
CCn1c2ccccc2c2nnc(SCC(N)=O)nc21	-1	2	-1	-1	-10	x	x
CCOc1ccc2noc3c2c1C(=O)c1ccccc1-3	-27	-158	-8	+	-17	140*	134*
CC(=O)c1ccccc1C(=O)N1CCC(n2nccc2NC(=O)C2CC2)CC1	0	-4	-8	-4	-3	x	x
O=C1NC(=S)S/C1=C\c1coc2ccc(O)cc2c1=O	3	68*	4	81*	6	0	1
COc1cccc(-c2cnc3cccnn23)c1	0	-2	x	1	-6	x	x
COc1ccccc1NC(=O)NNC(=O)COc1ccc2ccccc2c1	0	0	1	-2	2	x	x
c1ccc(-c2nc(-c3ccco3)n3ccccc23)cc1	8	1	-8	57*	23	1	1
O=c1c2ccccc2sn1-c1ccc(S(=O)(=O)N2CCCCC2)cc1	-2	4	16	-3	5	x	x
CCn1c(SCC(=O)NC(=O)NCc2ccco2)nc2sc(C)c(C)c2c1=O	30	4	44	78*	50*	2	4
O=C1C2CC3N1CCC31c3ccccc3-n3c1c2ccc3=O (configuration not stated)	-1	-3	-3	2	-1	x	x
O=C(CCc1nnc2ccc(NCc3ccccc3)nn12)NC1CCCC1	0	-3	-6	0	1	x	x
Cc1cccc(NC(=O)CSc2cc(C)c(C#N)c3nc4ccccc4n23)c1	2	3	0	52*	-20	19	3
O=c1c2c3c(sc2[nH]c(=S)n1Cc1ccco1)CCC3	13	26	27	83*	43*	6	1
SMILES	LMPTP inh	STEP inh	Scp1 inh	DNMT1 block	SUMO1 PPI mod	DNMT1 inh conf	Beacon interf	others
CCN(CC)CCOc1ccc2c(c1)C(=NO)c1cc(OCCN(CC)CC)ccc1-2	5	0	13	61*	-27	34*	-3	Beacon interf DR=>99
Cc1ccc(NC(=O)c2ccc(NC(=O)c3ccccc3)cc2)cc1C	5	-2	-8	57*	19	4	5
OCCCc1cn(-c2ccccc2)c2ccccc12	2	-2	-12	-6	-1	x	x
COc1ccc2nc(N3CCCC3)[nH]c2c1	-1	1	-8	88*	-1	6	2
CC(=O)NC12CC3CC(C1)CC(C(=O)OCC(=O)c1cc(C)n(C)c1C)(C3)C2	-1	2	-3	51*	0	3	2
CCN(C)C1CN(Cc2cn(Cc3ccc(C)cc3)nn2)S(=O)(=O)C1 (configuration not stated)	-1	x	x	x	4	x	x
Fc1ccc(Nc2nc(-c3ccncc3)nc3ccccc23)cc1F	13	14	-13	56*	19	7	1
COc1ccc(OC)c2c1C(=O)c1ccccc1C2=O	x	x	-1	x	x	x	x
O=C(COC(=O)Cc1ccsc1)NCc1ccc(Cl)cc1	-2	-2	8	1	3	x	x
C=C(C)C(=O)Nc1cccc(C2=NOC3(C2)C[C@H](C(N)=O)N(C(=O)CC)C3)c1 (some centres not stated)	0	3	64*	99*	62*	55*	1	Beacon interf DR=>99
